16 molecules from PubChem BioAssay can be followed below.

The viability is a read-out of living cells in per cent, often relative to untreated cells. As a reminder, the inhibition is the relative decrease from the control value, in per cent.

Active and inactive are the calls of the source.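 How the source made its calls, unless noted: active means viability loss from added drug above about 55%, and viability with drug at most 40%, in both replicates (limit read from the data, passing the limit was not always enough); inconclusive means both conditions met in only one replicate; inactive means neither replicate meets both conditions.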

A short description of assay [1]: Her2 expression decrease, cell viability multiplex – SKBR3 breast tumor cells, AlphaScreen, ATP viability, primary screen (AID 461;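 active means Her2 level under about 52% in both replicate screens, with viability over 70% of control, limit read from the data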;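 on Her2 level: lower value means less Her2 protein in the cells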;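 on viability: percent of carrier control wells set as 100% viability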). Particulars: SKBR3 Her2 protein level, 18-24 h, measured here: SKBR3 viability, ATP luminescence, at 10 µM. (Alpha assays give light when donor and acceptor beads are brought close together.)
Assay [2] has as its target Receptor tyrosine-protein kinase erbB-2 (Homo sapiens) (UniProt P04626). The assay is described as above. The conditions noted are these: 18-24 h, at 10 µM, stronger effect = lower value.
Assay [3] can be described thus: reduced viability of SK-BR-3 breast cancer cells – cell-based, 24 h, human, pilot screen (AID 572;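 active means viability at or below 10% of carrier control in both of two separate runs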;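 further: compound exposure lasted between 18 and 24 h rather than exactly 24 h; 100% = carrier-treated control wells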). Particulars: SK-BR-3 viability, CellTiter-Glo luminescence, at 10 µM, stronger effect = lower value. (In general: ATP-based viability assays read luminescence as a measure of living cells.)
Assay [4] is described as follows: HUVEC growth inhibition – cell-based, human, primary screen (AID 575;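 active means viability at or below 30% in both replicate assays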;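 further: 100% = median of untreated cell wells with 0.1% DMSO on each plate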). Particulars: HUVEC proliferation, CellTiter-Glo luminescence, 72 h; at 10 µM; stronger effect = lower value. The essentials: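 material = primary HUVEC, no more than 12 passages | input = 1250 cells per well | controls = vehicle and MePR control wells | measured by = CTG luminescence | times = 72 h compound incubation | format = collagen-coated 384-well format | read-out = % viability vs DMSO wells | doses = single 10 µM dose, 0.1% DMSO, from 5x medium stock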

Assay [5] is described as follows: H69AR cell proliferation blockers – human, duplicate replicates, primary screen (AID 580;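 active means viability at or under a set limit in both replicates, limit being median viability minus 3 SD, cut at about 48% in these data, passing the limit was not always enough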;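 further: 100% = mean luminescence of untreated wells and 0% = no signal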). The conditions noted are these: H69AR lung tumor cells viability, ATP luminescence, 72 h; at 10 µM; stronger effect = lower value.
Assay [6] in a line: MRP1 drug-resistance reversers in H69AR cells – cell-based, doxorubicin co-treatment, pilot screen (AID 601). Particulars: CellTiter-Glo, 72 h, at 10 µM; for differential viability (reversal): stronger effect = higher value.
A short description of assay [7]: yeast transport mutant growth inhibition pilot in 384-well plates, post-Golgi transport modulator project (AID 636; in the data active means inhibition above about 31%). The conditions noted are these: absorbance 615 nm, about 18 h, stronger effect = higher value.
Assay [8] in a line: growth suppression of yeast trafficking mutant, preliminary HTS, modulators of trafficking downstream of Golgi apparatus project, 1536-format plate, OD 615 nm (AID 637; in the data active means inhibition above about 30%). Particulars: yeast transport mutant growth, absorbance 615 nm, 18 h; stronger effect = higher value.
The mark [9] stands for this setting: H69AR cells + 2 uM doxorubicin, measured here: viability with 2 uM doxorubicin, stronger effect = lower value.
Where [10] appears, read: H69AR cells, compound alone cytotoxicity.

Receptor tyrosine-protein kinase erbB-2 (Homo sapiens), sequence (P04626 whole entry, looked up): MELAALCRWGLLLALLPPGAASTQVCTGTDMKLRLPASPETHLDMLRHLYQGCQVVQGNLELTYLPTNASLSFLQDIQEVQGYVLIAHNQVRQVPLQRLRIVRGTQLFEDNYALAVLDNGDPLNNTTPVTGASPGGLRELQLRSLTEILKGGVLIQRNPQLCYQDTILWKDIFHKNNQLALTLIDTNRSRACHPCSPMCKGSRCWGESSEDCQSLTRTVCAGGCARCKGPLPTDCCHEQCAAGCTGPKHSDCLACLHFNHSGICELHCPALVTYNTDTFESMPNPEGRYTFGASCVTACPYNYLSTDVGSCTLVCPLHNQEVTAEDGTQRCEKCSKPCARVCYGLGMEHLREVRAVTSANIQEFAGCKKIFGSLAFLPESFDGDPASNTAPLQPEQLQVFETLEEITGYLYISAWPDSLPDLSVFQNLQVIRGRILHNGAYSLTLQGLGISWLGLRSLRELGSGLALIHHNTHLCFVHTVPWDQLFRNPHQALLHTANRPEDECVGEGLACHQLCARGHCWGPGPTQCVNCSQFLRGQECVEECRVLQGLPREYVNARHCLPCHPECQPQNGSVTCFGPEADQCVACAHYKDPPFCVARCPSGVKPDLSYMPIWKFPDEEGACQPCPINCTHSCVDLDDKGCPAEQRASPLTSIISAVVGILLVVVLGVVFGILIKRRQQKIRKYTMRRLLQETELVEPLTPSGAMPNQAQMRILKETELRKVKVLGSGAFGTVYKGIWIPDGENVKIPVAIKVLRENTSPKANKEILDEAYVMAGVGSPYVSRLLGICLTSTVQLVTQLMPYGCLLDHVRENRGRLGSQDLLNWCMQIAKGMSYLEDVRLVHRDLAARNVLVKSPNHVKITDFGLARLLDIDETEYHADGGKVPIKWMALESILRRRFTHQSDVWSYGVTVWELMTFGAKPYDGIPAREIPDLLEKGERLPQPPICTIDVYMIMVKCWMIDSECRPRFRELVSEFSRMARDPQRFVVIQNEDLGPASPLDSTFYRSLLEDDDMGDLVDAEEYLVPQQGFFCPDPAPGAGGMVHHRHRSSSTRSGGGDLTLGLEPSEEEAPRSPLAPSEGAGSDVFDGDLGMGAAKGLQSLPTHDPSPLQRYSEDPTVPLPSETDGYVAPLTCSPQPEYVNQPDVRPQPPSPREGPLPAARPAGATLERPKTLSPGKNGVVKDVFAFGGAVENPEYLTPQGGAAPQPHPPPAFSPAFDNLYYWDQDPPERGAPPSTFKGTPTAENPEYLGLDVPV

With `COC(=O)c1c(NC(=O)CSc2nnc(-c3cccnc3)n2Cc2ccco2)sc(C)c1C`, the viability in assay [1] was 87%; in assay [3], 87% (inactive); in assay [4], 71.5% (inactive); in assay [5] it was 83.7% (inactive); in assay [6] (setting [9]), 74.5%; in assay [6] (setting [10]), 83.7%. The Her2 level in assay [2] was 77% (inactive). The differential viability (reversal) in assay [6] (H69AR cells + 2 uM doxorubicin) was 9.16% (inactive). Further, the inhibition is -5.14% (inactive) in assay [7] and -6.03% (inactive) in assay [8].

For `O=C(COC(=O)C1CC(=O)N(c2ccccc2)C1)c1ccccc1` (stereo not given), the viability in assay [1] was 99.5%; in assay [3], 99.5% (inactive); in assay [4] it was 101% (inactive); in assay [5] it was 86.6% (inactive); in assay [6] (setting [9]) it was 96.5%; in assay [6] (setting [10]), 86.6%. The Her2 level in assay [2] is 107% (inactive). For the same molecule, the differential viability (reversal) in assay [6] (H69AR cells + 2 uM doxorubicin) was -9.89% (inactive). In addition, the inhibition is 4.1% (inactive) in assay [7] and -6.67% (inactive) in assay [8].

Consider `Cc1ccc(-n2nc(-c3cccs3)cc2C(=O)NCC2CCCO2)c(C)c1` (stereo not given), for which the viability in assay [1] was 122%; in assay [3], 122% (inactive); in assay [4], 71.3% (inactive); in assay [5] it was 86.5% (inactive); in assay [6] (setting [9]), 100%; in assay [6] (setting [10]), 86.5%. Moreover, the Her2 level in assay [2] is 100% (inactive). Further, in assay [6] (H69AR cells + 2 uM doxorubicin), the differential viability (reversal) is -14% (inactive). The results for the inhibition in assay [7] and in assay [8] were -4.67% (inactive) and -6.72% (inactive), respectively.

Turning to `O=C(NC1CCCC1)c1ccc2nc[nH]c2c1`, the viability is 93.5% in assay [1]; 93.5% (inactive) in assay [3]; 103% (inactive) in assay [4]; 91.2% (inactive) in assay [5]; 81.7% in assay [6] (setting [9]); 91.2% in assay [6] (setting [10]). In addition, the Her2 level in assay [2] was 94.5% (inactive). The differential viability (reversal) in assay [6] (H69AR cells + 2 uM doxorubicin) is 9.56% (inactive). Besides, the values for the inhibition in assay [7] and in assay [8] were -6.23% (inactive) and -0.79% (inactive), respectively.

With `COC(=O)c1ccc(CNC(=O)COc2ccccc2Br)o1`, the viability was 93% in assay [1]; 93% (inactive) in assay [3]; 100% (inactive) in assay [4]; 103% (inactive) in assay [5]; 87.6% in assay [6] (setting [9]); 103% in assay [6] (setting [10]). Moreover, the Her2 level in assay [2] was 108% (inactive). Besides, the differential viability (reversal) in assay [6] (H69AR cells + 2 uM doxorubicin) was 15% (inactive). The inhibition in assay [7] is -3.33% (inactive); in assay [8], -10% (inactive).

Consider `CC(=O)N1CCN=C1SCc1ccc(Br)cc1`, for which the viability in assay [1] is 93%; in assay [3] it was 93% (inactive); in assay [4] it was 71.9% (inactive); in assay [5] it was 87% (inactive); in assay [6] (setting [9]), 83.7%; in assay [6] (setting [10]), 87%. Further, the Her2 level in assay [2] was 97.5% (inactive). Besides, the differential viability (reversal) in assay [6] (H69AR cells + 2 uM doxorubicin) was 3.28% (inactive). For the same molecule, the inhibition in assay [7] was -1.03% (inactive); in assay [8], 9% (inactive).

`c1cn(CC2(Cn3ccnc3)COC2)cn1`: the viability was 103% in assay [1]; 103% (inactive) in assay [3]; 83% (inactive) in assay [4]; 99.7% (inactive) in assay [5]; 87.8% in assay [6] (setting [9]); 99.7% in assay [6] (setting [10]). Also, the Her2 level in assay [2] is 70.5% (inactive). Besides, the differential viability (reversal) in assay [6] (H69AR cells + 2 uM doxorubicin) is 12% (inactive). Further, the values for the inhibition in assay [7] and in assay [8] were -3.77% (inactive) and -0.79% (inactive), respectively.

On to `CC(C(=O)Nc1ccccc1-c1ccccc1)N1CCOCC1` (stereo not given), for which the viability in assay [1] was 108%; in assay [3], 108% (inactive); in assay [4] it was 104% (inactive); in assay [5], 96.1% (inactive); in assay [6] (setting [9]) it was 97.1%; in assay [6] (setting [10]) it was 96.1%. In assay [2], the Her2 level was 97.5% (inactive). Moreover, the differential viability (reversal) in assay [6] (H69AR cells + 2 uM doxorubicin) was -1.07% (inactive). Besides, the inhibition in assay [7] was -10.6% (inactive); in assay [8], -4.13% (inactive).

Consider `NCC(O)COc1ccc2c(c1)OCO2` (stereo not given), for which the viability in assay [1] is 99%; in assay [3], 99% (inactive); in assay [4], 104% (inactive); in assay [5], 100% (inactive); in assay [6] (setting [9]), 97%; in assay [6] (setting [10]), 100%. Further, in assay [2], the Her2 level is 120% (inactive). The differential viability (reversal) in assay [6] (H69AR cells + 2 uM doxorubicin) is 3.33% (inactive). Moreover, the inhibition in assay [7] is 3.16% (inactive); in assay [8], 6.39% (inactive).

For `CCOC(=O)N1CCN(c2c(N3CCc4ccccc4C3)c(=O)c2=O)CC1`, the viability in assay [1] is 87%; in assay [3] it was 87% (inactive); in assay [4], 99.9% (inactive); in assay [5] it was 91.7% (inactive); in assay [6] (setting [9]) it was 85.4%; in assay [6] (setting [10]), 91.7%. For the same molecule, in assay [2], the Her2 level was 86% (inactive). The differential viability (reversal) in assay [6] (H69AR cells + 2 uM doxorubicin) is 6.33% (inactive). The inhibition in assay [7] is -2% (inactive); in assay [8] it was -3.11% (inactive).

Consider `CCOC(=O)N1CCN(CC(O)COc2ccccc2C(C)CC)CC1` (stereo not given), for which the viability is 104% in assay [1]; 104% (inactive) in assay [3]; 99% (inactive) in assay [4]; 94.7% (inactive) in assay [5]; 93.2% in assay [6] (setting [9]); 94.7% in assay [6] (setting [10]). The Her2 level in assay [2] was 92.5% (inactive). The differential viability (reversal) in assay [6] (H69AR cells + 2 uM doxorubicin) is 1.52% (inactive). Moreover, the results for the inhibition in assay [7] and in assay [8] were 31.6% (active) and 29.2% (inactive), respectively.

As to `COC(=O)c1ccc(CNC(=O)CSc2nc3sc(C)c(C)c3c(=O)n2C)o1`, the viability in assay [1] is 93.5%; in assay [3], 93.5% (inactive); in assay [4], 97.5% (inactive); in assay [5] it was 98.5% (inactive); in assay [6] (setting [9]), 82.9%; in assay [6] (setting [10]), 98.5%. In addition, in assay [2], the Her2 level was 102% (inactive). Besides, the differential viability (reversal) in assay [6] (H69AR cells + 2 uM doxorubicin) is 15.5% (inactive). Besides, the inhibition in assay [7] was 0.65% (inactive); in assay [8], -4.33% (inactive).

As to `Cc1cccc(OCC(=O)N2CCC(N3CCCCCC3)CC2)c1`, the viability in assay [1] was 95.5%; in assay [3], 95.5% (inactive); in assay [4] it was 97.1% (inactive); in assay [5], 106% (inactive); in assay [6] (setting [9]) it was 98.8%; in assay [6] (setting [10]), 106%. Moreover, in assay [2], the Her2 level is 126% (inactive). Also, the differential viability (reversal) in assay [6] (H69AR cells + 2 uM doxorubicin) was 7.21% (inactive). Further, the inhibition was -1.45% (inactive) in assay [7] and -6.07% (inactive) in assay [8].

As to `O=c1c(-c2ccc(Br)cc2)coc2c(CN3CCOCC3)c(O)ccc12`, the viability in assay [1] was 85.5%; in assay [3] it was 85.5% (inactive); in assay [4] it was 101% (inactive); in assay [5] it was 92.2% (inactive); in assay [6] (setting [9]), 96.5%; in assay [6] (setting [10]) it was 92.2%. The Her2 level in assay [2] was 80.5% (inactive). In addition, the differential viability (reversal) in assay [6] (H69AR cells + 2 uM doxorubicin) is -4.24% (inactive). Further, the inhibition in assay [7] was -3.33% (inactive); in assay [8], -2.22% (inactive).

Take `O=c1[nH]c(N2CCc3ccccc32)nc2c1CCCC2`: the viability is 125% in assay [1]; 125% (inactive) in assay [3]; 101% (inactive) in assay [4]; 104% (inactive) in assay [5]; 81.8% in assay [6] (setting [9]); 104% in assay [6] (setting [10]). For the same molecule, the Her2 level in assay [2] was 104% (inactive). For the same molecule, in assay [6] (H69AR cells + 2 uM doxorubicin), the differential viability (reversal) is 21.9% (inactive). For the same molecule, the inhibition was -1.87% (inactive) in assay [7] and -1.45% (inactive) in assay [8].

Consider `c1coc(Cn2nnnc2CN2CCN(C3CCCC3)CC2)c1`, for which the viability is 90.5% in assay [1]; 90.5% (inactive) in assay [3]; 92.8% (inactive) in assay [4]; 93.2% (inactive) in assay [5]; 88.6% in assay [6] (setting [9]); 93.2% in assay [6] (setting [10]). For the same molecule, the Her2 level in assay [2] was 107% (inactive). In assay [6] (H69AR cells + 2 uM doxorubicin), the differential viability (reversal) was 4.64% (inactive). Also, the inhibition in assay [7] was -4.67% (inactive); in assay [8], -8.41% (inactive).
